pIC50: −log10 of the molar value.
How the values were obtained:
[1] = target: GABA-A receptor; anion channel; experiment: Displacement of [3H]flunitrazepam from GABA-A benzodiazepine receptor of rat cerebral cortex membrane; format: tissue-based
In short: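 Rat cerebral cortex P2+P3 membranes (fresh tissue, two freeze-thaw-wash cycles to remove endogenous GABA), 0.4 mg protein. Incubated with 1 nM [3H]flunitrazepam and six concentrations (1 × 10^-5 – 1 × 10^-10 M) for 30 min at 4 °C. Filtered on GF/b filters and counted. […] IC50 from log-logit regression, mean of replicates.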

[2] = system: Mus musculus; experiment: Compound was tested for anticonvulsant activity against pentylenetetrazole-induced clonic seizures in mice on intraperitoneal administration; format: functional; settings: ip
In short: (§1)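 Female adult ICR mice, groups of eight, given test compound ip (100 mg/kg screen) in 0.5% aqueous methylcellulose or vehicle. Challenged 30 min later with pentyletetrazole 80 mg/kg sc and scored for clonic seizures.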

[3] = species: Mus musculus; experiment: Anticonvulsant activity against pentylenetetrazole-induced clonic seizures in mice; format: functional; in short: as §1
[4] = system: Mus musculus; experiment: Compound was tested for anticonvulsant activity against pentylenetetrazole-induced clonic seizures in mice; conv = 'convulsant at 10 mg/kg'; format: functional, organism-based; parameters: dose 10 mg/kg; in short: as §1
[5] = system: Mus musculus; experiment: Compound was tested for anticonvulsant activity against pentylenetetrazole-induced clonic seizures in mice at 80 mg/kg sc; format: functional; settings: route subcutaneous; in short: as §1
[6] = species: Mus musculus; experiment: Compound was tested for anticonvulsant activity against maximal electroshock-induced […] seizures in mice at 50mA, 200 ms; format: functional
[7] = target: GABA-A receptor; anion channel; experiment: Displacement of [3H]-diazepam from GABA-A benzodiazepine receptor of rat cerebral cortex membrane; format: tissue-based
In short: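 Membranes skipped the freeze-thaw-wash cycles, so endogenous GABA was retained. Six concentrations (1 × 10^-5 – 1 × 10^-10 M), 30 min at 4 °C, glass-fiber filtration and scintillation counting. IC50 from log-logit regression.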

[8] = (§2) Neurotoxicity against mice in rotarod test; format: toxicity, organism-based; settings: mouse, in vivo
In short: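 Mice in groups of five, dosed ip 30 min before being placed on a knurled 28 mm rod rotating at 6 rpm. Failure to stay on for 1 min was scored as neurotoxic. ED50 and confidence limits were obtained by probit analysis.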

[9] = system: Mus musculus; experiment: Compound was tested for anticonvulsant activity against bicuculline-induced clonic seizures in mice at 2.7 mg/kg sc; format: functional; settings: route subcutaneous
[10] = system: Mus musculus; experiment: Anticonvulsant activity against picrotoxin-induced clonic seizures in mice at 3.2 mg/kg sc; format: functional; settings: route subcutaneous
[11] = species: Rattus norvegicus; experiment: Ratio of IC50 values for [3H]-Ro- 15-1788 binding in absence and presence of added GABA (rat cerebral cortex); format: functional
In short: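 Rat cerebral cortex membranes. IC50 for displacement of [3H]Ro 15-1788 was measured without and with excess added GABA. The ratio of the two IC50 values served as the index of agonist efficacy.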

[12] = species: Mus musculus; experiment: Anxiolytic activity by light/dark exploratory behavioral test in mice; format: functional; settings: for minimal effective dose: read-out: MED
In short: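 Mice were dosed 30 min before testing, then placed individually in a two-compartment light/dark activity chamber and left undisturbed for 5 min. Time spent in each compartment was compared with vehicle-treated mice by Dunnett's t test. Minimal effective dose and sedative dose reported in mg/kg ip.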

[13] = species: Mus musculus; experiment: Potentiation of ethanol (EtOH) induced sleep time in mice; format: functional; settings: read-out: MED
In short: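 Compound given orally; the minimal effective dose (mg/kg po) for potentiating ethanol-induced sleep time in mice was reported.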

[14] = species: Rattus norvegicus; experiment: Anxiolytic activity by vogel punished drinking test in rats; format: functional; settings: read-out: MED
In short: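 Modified Vogel conflict test. Rats were water-deprived for 48 h with food available. A drinkometer delivered a 0.65 mA shock after every 20th lick during a 3-min session starting at the first shock. Total shocks were compared with vehicle-treated rats by Dunnett's t test. Minimal effective dose reported in mg/kg ip.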

[15] = species: Mus musculus; experiment: as §2; format: toxicity, organism-based; settings: in vivo
In short: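 Groups of five randomly selected mice were dosed 30 min before being placed on a knurled 28-mm rod rotating at 6 rpm. Failure to stay on the rod for 1 min was scored as neurotoxic. ED50 (mg/kg ip) and confidence limits came from probit analysis.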

[16] = system: Mus musculus; experiment: Compound was tested for anticonvulsant activity against pentylenetetrazole-induced clonic seizures in mice at dose 80 mg/kg.

SMILES	pIC50 [1]	ED50 ([3]; Mus musculus, read-out: ED50)	further results
CCCN(CCC)C(=O)Cn1c(-c2ccc(Cl)cc2)nc2ccccc21	5.57		
CN(C)C(=O)Cn1c(-c2ccc(Br)s2)nc2cccnc21	5.60		ED50 [2]: 100 mg/kg
CN(C)CCCNC(=O)Cn1c(-c2ccc(Cl)cc2)nc2cccnc21	< 5.00	64 mg/kg	
CN(C)C(=O)Cn1c(-c2ccc(Cl)cc2Cl)nc2cccnc21	< 5.00		ED50 [4]: Convulsant
CN(C)C(=O)Cn1c(-c2ccc(Br)o2)nc2cccnc21	6.70	100 mg/kg	
Cc1ccc(-c2nc3cccnc3n2CC(=O)N(C)C)cc1	5.76	4.7 mg/kg	
CN1CCN(C(=O)Cn2c(-c3ccc(Cl)cc3)nc3cccnc32)CC1	< 5.00		ED50 [2]: 100 mg/kg
O=C(Cn1c(-c2ccc(Cl)cc2)nc2cccnc21)N1CCOCC1	5.39	11.5 mg/kg	
CN(C)C(=O)Cn1c(-c2ccc(Cl)cc2)nc2cnccc21	< 5.00		
NC(=O)Cn1c(-c2ccc(Br)cc2)nc2cccnc21	< 5.00	17.8 mg/kg	
CN(C)C(=O)Cn1c(-c2ccc([N+](=O)[O-])cc2)nc2cccnc21	< 5.00	47 mg/kg	
CCCN(C)C(=O)Cn1c(-c2ccc(Cl)cc2)nc2cccnc21	6.17	11.6 mg/kg	
CCC1(C)CC(=O)NC1=O (configuration not stated) [ETHOSUXIMIDE]			ED50 [5]: 130 mg/kg; ED50 [6]: > 1000 mg/kg
O=C(Cn1c(-c2ccc(Cl)cc2)nc2cccnc21)N1CCCCC1	5.57	56.2 mg/kg	
NC(=O)Cn1c(-c2cccc(Cl)c2)nc2cccnc21			pIC50 [7]: > 5.00
CN(C)C(=O)Cn1c(-c2ccc(Cl)cc2)nc2ccncc21	< 5.00		
CN(C)C(=O)Cn1c(-c2ccc(C(F)(F)F)cc2)nc2cccnc21		3.2 mg/kg	pIC50 [7]: 5.43
O=C(Cn1c(-c2ccc(Cl)cc2)nc2cccnc21)Nc1cccnc1		100 mg/kg	pIC50 [7]: 6.64
NC(=O)Cn1c(-c2ccc(C(F)(F)F)cc2)nc2cccnc21	< 5.00	11.7 mg/kg	
O=C(O)CNC(=O)Cn1c(-c2ccc(Cl)cc2)nc2cccnc21			pIC50 [7]: 5.15
CN(C)C(=O)Cn1c(-c2ccc(Br)cc2)nc2cccnc21		7 mg/kg	pIC50 [7]: 5.52
CCCN(CCC)C(=O)Cn1c(-c2ccc(Cl)cc2)nc2cccnc21	6.42	11 mg/kg	
O=C(Cn1c(-c2ccc(Cl)cc2)nc2cccnc21)Nc1ccccn1	6.51	100 mg/kg	
CN(C)C(=O)Cn1c(-c2ccc(Cl)cc2)nc2ccc(Cl)nc21	6.34	1.1 mg/kg	

SMILES	pIC50 [1]	ED50 ([3]; Mus musculus, read-out: ED50)	further results
NC(=O)Cn1c(-c2ccc(Cl)cc2)nc2cccnc21	5.10	4.1 mg/kg	ED50 [6]: 329 mg/kg; TD50 [8]: > 1000 mg/kg; ED50 [9]: 174 mg/kg; ED50 [10]: 211 mg/kg
NC(=O)Cn1c(-c2ccc(Cl)cc2)nc2ccc[n+]([O-])c21	< 5.00	52.1 mg/kg	
CNC(=O)Cn1c(-c2ccc(Cl)cc2)nc2cccnc21	5.80	12.5 mg/kg	
CN(C)C(=O)Cn1c(-c2ccoc2)nc2cccnc21	< 5.00		
Cc1ccc(-c2nc3cccnc3n2CC(N)=O)cc1	5.35	50.5 mg/kg	
CNC1=Nc2ccc(Cl)cc2C(c2ccccc2)=[N+]([O-])C1 [CHLORDIAZEPOXIDE]	6.15	1.9 mg/kg	
CN(C)C(=O)CCn1c(-c2ccc(Cl)cc2)nc2cccnc21	5.03	29.4 mg/kg	
CCOC(=O)CCCNC(=O)Cn1c(-c2ccc(Cl)cc2)nc2cccnc21	< 5.00	100 mg/kg	
CN(C)C(=O)Cn1c(-c2ccc(F)cc2)nc2cccnc21	< 5.00	40.5 mg/kg	
CC(C)N(C(=O)Cn1c(-c2ccc(Cl)cc2)nc2cccnc21)C(C)C	< 5.00		
O=C(Cn1c(-c2ccc(Cl)cc2)nc2cccnc21)Nc1ccccc1	< 5.00		
COc1ccc(-c2nc3cccnc3n2CC(=O)N(C)C)cc1	5.07	39.5 mg/kg	
CCCN(CCC)C(=O)Cn1c(-c2ccc(Cl)cc2)nc2ncccc21	< 5.00		
O=C1NC(=O)C(c2ccccc2)(c2ccccc2)N1 [PHENYTOIN]			ED50 [5]: > 300 mg/kg; ED50 [9]: > 100 mg/kg; ED50 [10]: > 100 mg/kg
CCOC(=O)CNC(=O)Cn1c(-c2ccc(Cl)cc2)nc2cccnc21			pIC50 [7]: 5.04
CN(C)C(=O)Cn1c(-c2ccc(Cl)cc2)nc2cc(Cl)cnc21	< 5.00	56.2 mg/kg	
O=C(Cn1c(-c2ccc(Cl)cc2)nc2cccnc21)N1CCCC1	5.57	17.9 mg/kg	
Cc1ccc2nc(-c3ccc(Cl)cc3)n(CC(=O)N(C)C)c2n1	6.06	2.5 mg/kg	
CN(C)C(=O)Cn1c(-c2ccc(Cl)cc2)nc2cccnc21	5.44		ED50 [2]: 4.1 mg/kg
Cc1ccc(-c2nc3ccc(Cl)nc3n2CC(=O)N(C)C)cc1	6.82	2.7 mg/kg	GABA shift [11]: 3.06; Sedative dose [12]: 5.62 mg/kg; minimal effective dose [12]: 0.1 mg/kg; minimal effective dose [13]: 10 mg/kg; minimal effective dose [14]: 1 mg/kg; ED50 [15]: 15.2 mg/kg
CC(=O)Oc1ccc2nc(-c3ccc(Cl)cc3)n(CC(=O)N(C)C)c2n1	< 5.00	100 mg/kg	
CCN(CC)C(=O)Cn1c(-c2ccc(Cl)cc2)nc2cccnc21	5.74	16 mg/kg	
C[C@H](C(=O)N(C)C)n1c(-c2ccc(Cl)cc2)nc2cccnc21	< 5.00	43.5 mg/kg	
CN(C)CCNC(=O)Cn1c(-c2ccc(Cl)cc2)nc2cccnc21	< 5.00	62 mg/kg	

SMILES	pIC50 [1]	ED50 ([3]; Mus musculus, read-out: ED50)	further results
CCCC(CCC)C(=O)O [VALPROIC ACID]			ED50 [5]: 149 mg/kg; ED50 [6]: 272 mg/kg
CCCCN(CCCC)C(=O)Cn1c(-c2ccc(Cl)cc2)nc2cccnc21	6.05		ED50 [2]: 38 mg/kg
CN(C)C(=O)Cn1c(-c2ccccc2)nc2cccnc21	< 5.00	35 mg/kg	
CN(C)C(=O)Cn1c(-c2cccc(Cl)c2)nc2cccnc21		> 56.2 mg/kg	pIC50 [7]: 5.62; ED50 [3]: <100 mg/kg
CC(=O)NCCNC(=O)Cn1c(-c2ccc(Cl)cc2)nc2cccnc21	5.14		
CN(C)C(=O)Cn1c(-c2ccc(Cl)cc2)nc2ccc(O)nc21	5.28		
NC(=O)Cn1c(-c2ccc(Cl)cc2)nc2ncccc21	< 5.00		
CN(C)C(=O)Cn1c(-c2ccsc2)nc2cccnc21	< 5.00	38 mg/kg	
O=C(Cn1c(-c2ccc(Cl)cc2)nc2cccnc21)Nc1ccncc1	6.33		
NC(=O)Cn1c(-c2ccccc2)nc2cccnc21			pIC50 [7]: < 5.00
O=C(O)CCCNC(=O)Cn1c(-c2ccc(Cl)cc2)nc2cccnc21	< 5.00		
CCCNC(=O)Cn1c(-c2ccc(Cl)cc2)nc2cccnc21		37.5 mg/kg	pIC50 [7]: 5.90
CCC1(c2ccccc2)C(=O)NC(=O)NC1=O [PHENOBARBITAL]			ED50 [5]: 13.2 mg/kg; ED50 [6]: 21.8 mg/kg; ED50 [9]: 37.7 mg/kg; ED50 [10]: 27.5 mg/kg
CN1C(=O)CN=C(c2ccccc2)c2cc(Cl)ccc21 [DIAZEPAM]		0.9 mg/kg	Sedative dose [12]: 10 mg/kg; minimal effective dose [12]: 1 mg/kg; minimal effective dose [13]: 2.5 mg/kg; minimal effective dose [14]: 1 mg/kg; ED50 [16]: 0.2 mg/kg; ED50 [15]: 1.7 mg/kg
CN(C)C(=O)Cn1c(-c2ccccn2)nc2cccnc21			pIC50 [7]: 5.59
CN(C)CCN(C)C(=O)Cn1c(-c2ccc(Cl)cc2)nc2cccnc21	< 5.00	100 mg/kg	
CC(=O)N1CCN(C(=O)Cn2c(-c3ccc(Cl)cc3)nc3cccnc32)CC1	5.19		ED50 [2]: 100 mg/kg
C[C@@H](C(=O)N(C)C)n1c(-c2ccc(Cl)cc2)nc2cccnc21	< 5.00	31.6 mg/kg	
CN(C)C(=O)Cn1c(Cc2ccc(Cl)cc2)nc2cccnc21	< 5.00		
CN(C)C(=O)Cn1c(-c2ccco2)nc2cccnc21	< 5.00	> 100 mg/kg	
NC(=O)Cn1c(-c2ccc(F)cc2)nc2cccnc21	< 5.00		
CCOC(=O)N1CCN(C(=O)Cn2c(-c3ccc(Cl)cc3)nc3cccnc32)CC1	5.29		
CN(C)C(=O)Cn1c(-c2ccc(Cl)cc2)nc2c(Cl)ccnc21	< 5.00		
CN(C)C(=O)Cn1c(-c2ccc(Cl)cc2)nc2ccc[n+]([O-])c21	< 5.00	20 mg/kg	
